Source: the RNAGym collection of RNA variant scans (doi:10.1126/science.aae0568)
This sample holds only a part of the variants without activity.

B1: tRNA (parent)
chain: GUUCCGUUGGCGUAAUGGUAACGCGUCUCCCUCCUAAGGAGAAGACUGCGGGUUCGAGUCCCGUACGGAACG

Variants of: B1
Assay: yeast fitness relative to wild type (ratio to wild type); higher = fitter; tRNA-Arg(CCU), competitive growth, 37 C, YPD
How it was run: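 Amplicons of the tRNA-Arg(CCU) gene were sequenced, 100-nucleotide paired-end, from the start population and from each end population of a pooled yeast competition. The competition, in six parallel replicates, lasted 24 hours in YPD at 37°C. Fitness relative to wild type was calculated from changes in genotype frequencies. Genotypes had to have ≥ 100 starting reads, and estimates < 0.5 were set to 0.5.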

| Variant | yeast fitness |
| --- | --- |
| U3G U28A | 0.605 |
| U3G U28C | 0.888 |
| U3G U35A | 0.533 |
| U3G U35A A70G | ≤ 0.5 |
| U3G U35G A37U U47C G56C A69C | ≤ 0.5 |
| U3G U47A G68C | ≤ 0.5 |
| U3G U47C | 0.901 |
| U3G U53A | 0.662 |
| U3G U53C A57G C66U A69U | ≤ 0.5 |
| U3G U53C C66U A69U | 0.548 |
| U3G U59A | 0.793 |
| U3G U64G | 0.716 |
| C4A A14C | 0.591 |
| C4A A14C A21C C22U C24U C29U U53C | 0.568 |
| C4A A14C C24U G25A C34A | 0.571 |
| C4A A14C C27A | ≤ 0.5 |
| C4A A14C G38A U59G | ≤ 0.5 |
| C4A A14C U19A A69C | 0.53 |
| C4A A14G A15G G56C | ≤ 0.5 |
| C4A A14G C22G C29U | 0.569 |
| C4A A14G C24U U32G A43G | ≤ 0.5 |

| Variant | yeast fitness |
| --- | --- |
| C4A A14G C24U U32G A43G C66U | 0.573 |
| C4A A14G C30G A45G G52A | 0.609 |
| C4A A14G C30G A45G G52A G63A | ≤ 0.5 |
| C4A A14G C49A | ≤ 0.5 |
| C4A A14G G18A G25C | ≤ 0.5 |
| C4A A14G G23C A65G | ≤ 0.5 |
| C4A A14G G52C C66U | ≤ 0.5 |
| C4A A14U A20C U28G | 0.588 |
| C4A A14U A20C U28G A70C | ≤ 0.5 |
| C4A A14U A20C U28G C49U | ≤ 0.5 |
| C4A A14U A20C U28G C61U C62A | ≤ 0.5 |
| C4A A14U A20C U28G C62A | ≤ 0.5 |
| C4A A14U A20C U28G C66U | 0.557 |
| C4A A14U A20C U28G G63A | 0.562 |
| C4A A14U A20C U28G G63U A69C | ≤ 0.5 |
| C4A A14U A20C U28G U32A | ≤ 0.5 |
| C4A A14U A20C U28G U54C | ≤ 0.5 |
| C4A A14U A43C A65U | ≤ 0.5 |
| C4A A14U C29U | 0.657 |
| C4A A14U C34U | 0.763 |
| C4A A14U C34U U54C | ≤ 0.5 |

| Variant | yeast fitness |
| --- | --- |
| C4A A15C | 0.544 |
| C4A A15C A20C | ≤ 0.5 |
| C4A A15C A69C | ≤ 0.5 |
| C4A A15C C55U G63C | ≤ 0.5 |
| C4A A15C C60U U64A C66A G68A A69G | ≤ 0.5 |
| C4A A15C U35A C49A | 0.545 |
| C4A A15C U35G | ≤ 0.5 |
| C4A A15G A40G U64A | ≤ 0.5 |
| C4A A15G C31U C33U | ≤ 0.5 |
| C4A A15G C33G C60A A70C | 0.599 |
| C4A A15G C33U | 0.753 |
| C4A A15G C33U C62U | ≤ 0.5 |
| C4A A15G G17A A21C U28A A40U | ≤ 0.5 |
| C4A A15G G17A C33U A57U U59C | ≤ 0.5 |
| C4A A15G G17A C61G | ≤ 0.5 |
| C4A A15G G56C | 0.583 |
| C4A A15G G56C C60A | ≤ 0.5 |
| C4A A15G U32C U35C G67C A69U | ≤ 0.5 |
| C4A A15U | 0.645 |
| C4A A15U A42G C61U | ≤ 0.5 |
| C4A A15U C61A | 0.78 |

| Variant | yeast fitness |
| --- | --- |
| C4A A15U G18C G56C | ≤ 0.5 |
| C4A A15U G18C G56C G67A | ≤ 0.5 |
| C4A A15U G48A | 0.559 |
| C4A A15U U19A C27A C29U C33U A70U | ≤ 0.5 |
| C4A A20C | 0.64 |
| C4A A20C A42C U54C | ≤ 0.5 |
| C4A A20C C27U C49G | ≤ 0.5 |
| C4A A20C C27U U32C C46U | ≤ 0.5 |
| C4A A20C G68A | ≤ 0.5 |
| C4A A20C U47A | ≤ 0.5 |
| C4A A20G A42C C46G C49U A69C | ≤ 0.5 |
| C4A A20G C24A G52C U54A | ≤ 0.5 |
| C4A A20G C24G C31G | ≤ 0.5 |
| C4A A20G C24G C31G C62U | 0.598 |
| C4A A20G C34U | ≤ 0.5 |
| C4A A20G C60A A70C | ≤ 0.5 |
| C4A A20G G44C A45G C55U | ≤ 0.5 |
| C4A A20U A43U U53C U59A C66U | ≤ 0.5 |
| C4A A20U C24U U26G C27U A36C A45U C55G | 0.607 |
| C4A A20U C34A G63C G67C A69U | ≤ 0.5 |
| C4A A21C | 0.775 |
